Assay results from ChEMBL document CHEMBL3297682, “Synthesis and anticancer activity of γ-(triazolyl ethylidene)butenolides and polyfunctional pyrrolinones” (Eur J Med Chem, 2014).
Calls of active or inactive are those of the source. The calls are words filed in the database; no cut-off is given here.

Columns and labels:
MDA-MB-231 [1] = assay: Induction of apoptosis in human MDA-MB-231 cells assessed as necrotic cells measured after 24 hrs by Annexin-V/PI staining based flow cytometry (reference value: 0.84%); type: functional
U-937 [2] = assay: Antiproliferative activity against human U937 cells after 24 hrs by MTT assay; type: functional, cell-based; details: U-937, 24 h
Method in brief: (§1)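 1×10^4 cells/well seeded in DMEM with 10% FBS and antibiotic-antimycotic, grown 24 h at 37 °C under 5% CO2. Compounds diluted in phenol red-free DMEM with 2% FBS and given for 24 h, with vehicle control. MTT (5 mg/mL, 20 µL) added for 3 h. Formazan dissolved in DMSO, absorbance read at 570 nm. IC50 is the concentration giving 50% growth inhibition.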

MDA-MB-231 [3] = assay: Induction of apoptosis in human MDA-MB-231 cells assessed as early apoptotic cells at 22 uM measured after 24 hrs by Annexin-V/PI staining based flow cytometry (reference value: 19.77%); type: functional
Method in brief: (§2)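 MDA-MB-231 cells (1×10^6) seeded in six-well plates, grown overnight, then exposed 24 h to 11 or 22 µM. Cells trypsinized, washed in PBS, stained with Annexin-V-FITC and propidium iodide using a kit, and analysed by flow cytometry. Compared with untreated vehicle control.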

HEK293 = assay: Cytotoxicity against human HEK293 cells after 24 hrs by MTT assay; type: cell-based; details: HEK293, 24 h; method in brief: as §1
MDA-MB-231 [4] = assay: Induction of apoptosis in human MDA-MB-231 cells assessed as early apoptotic cells compound treated 1 hr post 10 mM ROS inhibitor NAC addition measured after 24 hrs by Annexin-V/PI staining based flow cytometry (reference value: 11.31%); type: functional
MDA-MB-231 [5] = assay: Induction of reactive oxygen species production in human MDA-MB-231 cells after 24 hrs by DCFH-DA dye based flow cytometry; type: functional, cell-based
Method in brief: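 MDA-MB-231 cells (1×10^6) seeded 24 h in six-well plates, then treated 24 h. Cells harvested, washed in PBS and fixed in absolute methanol. Cells resuspended in PBS with 15 µg/mL DCFH-DA for 30 min in the dark, then pelleted, taken up in PBS, and fluorescence read by flow cytometry.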

MDA-MB-231 [6] = assay: Induction of apoptosis in human MDA-MB-231 cells assessed as early apoptotic cells measured after 24 hrs by Annexin-V/PI staining based flow cytometry (reference value: 11.31%); type: functional
U-937 [7] = assay: Induction of cell cycle arrest in human U937 cells assessed as accumulation at subG1 phase at IC50 concentration measured after 24 hrs by propidium iodide staining based flow cytometry; type: functional
Method in brief: (§3)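 1×10^6 cells seeded in six-well plates and treated 24 h. Floating and trypsinized adherent cells pooled and fixed in 70% ethanol. Cells washed in PBS, then stained 30 min at room temperature in the dark with 30 µg/mL propidium iodide in PBS containing RNase A. DNA content measured by flow cytometry.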

MDA-MB-231 [8] = assay: Induction of apoptosis in human MDA-MB-231 cells assessed as necrotic cells at 11 uM measured after 24 hrs by Annexin-V/PI staining based flow cytometry (reference value: 2.24%); type: functional; method in brief: as §2
MDA-MB-231 [9] = assay: Induction of apoptosis in human MDA-MB-231 cells assessed as viable cells at 11 uM measured after 24 hrs by Annexin-V/PI staining based flow cytometry (reference value: 71.87%); type: functional; details: MDA-MB-231, 24 h, read-out: Activity; method in brief: as §2
MDA-MB-231 [10] = assay: Induction of apoptosis in human MDA-MB-231 cells assessed as late apoptotic cells measured after 24 hrs by Annexin-V/PI staining based flow cytometry (reference value: 2.91%); type: functional
MDA-MB-231 [11] = assay: Effect on phosphorylated p38 level in human MDA-MB-231 cells at 11 uM after 24 hrs by western blot analysis pretreated with ROS inhibitor NAC; type: functional, cell-based
Method in brief: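 MDA-MB-231 cells pretreated with NAC, then exposed to compound at 11 µM for 24 h. Lysates in RIPA quantified by Bradford. 40 µg protein resolved by SDS-PAGE and blotted to PVDF. Membranes blocked with 1% BSA, probed overnight at 4 °C for phospho-p38 and p38, then with HRP secondary.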

MDA-MB-231 [12] = assay: Induction of apoptosis in human MDA-MB-231 cells assessed as necrotic cells measured compound treated 1 hr post 10 mM ROS inhibitor NAC addition measured after 24 hrs by Annexin-V/PI staining based flow cytometry (reference value: 0.84%); type: functional
MDA-MB-231 [13] = assay: Induction of apoptosis in human MDA-MB-231 cells assessed as viable cells measured after 24 hrs by Annexin-V/PI staining based flow cytometry (reference value: 84.94%); type: functional
HCT-116 [14] = assay: Induction of cell cycle arrest in human HCT116 cells assessed as accumulation at subG1 phase at IC50 concentration measured after 24 hrs by propidium iodide staining based flow cytometry; type: functional; method in brief: as §3
MDA-MB-231 [15] = assay: Induction of apoptosis in human MDA-MB-231 cells assessed as late apoptotic cells at 11 uM measured after 24 hrs by Annexin-V/PI staining based flow cytometry (reference value: 6.11%); type: functional; method in brief: as §2
PC-3 [16] = assay: Induction of cell cycle arrest in human PC3 cells assessed as accumulation at subG1 phase at IC50 concentration measured after 24 hrs by propidium iodide staining based flow cytometry; type: functional; method in brief: as §3
MDA-MB-231 [17] = assay: Induction of apoptosis in human MDA-MB-231 cells assessed as late apoptotic cells compound treated 1 hr post 10 mM ROS inhibitor NAC addition measured after 24 hrs by Annexin-V/PI staining based flow cytometry (reference value: 2.91%); type: functional
MCF7 [18] = assay: Antiproliferative activity against human MCF7 cells after 24 hrs by MTT assay; type: functional, cell-based; details: MCF7, 24 h; method in brief: as §1
MDA-MB-231 [19] = assay: Induction of apoptosis in human MDA-MB-231 cells assessed as viable cells compound treated 1 hr post 10 mM ROS inhibitor NAC addition measured after 24 hrs by Annexin-V/PI staining based flow cytometry (reference value: 84.94%); type: functional
MDA-MB-231 [20] = assay: Induction of cell cycle arrest in human MDA-MB-231 cells assessed as accumulation at subG1 phase at IC50 concentration measured after 24 hrs by propidium iodide staining based flow cytometry; type: functional; method in brief: as §3
MDA-MB-231 [21] = assay: Increase in phosphorylated p38 level in human MDA-MB-231 cells after 24 hrs by western blot analysis; type: functional, cell-based
Method in brief: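 MDA-MB-231 cells (1×10^6) seeded 24 h, then treated 24 h at 11 and 22 µM. Cells lysed in ice-cold RIPA and protein measured by Bradford. 40 µg protein run on SDS-PAGE and transferred to PVDF. Membranes blocked with 1% BSA, probed overnight at 4 °C for p-p38 and total p38, then with HRP secondary for 2 h.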

MDA-MB-231 [22] = assay: Induction of apoptosis in human MDA-MB-231 cells assessed as late apoptotic cells at 22 uM measured after 24 hrs by Annexin-V/PI staining based flow cytometry (reference value: 6.11%); type: functional; method in brief: as §2
MCF7 [23] = assay: Induction of cell cycle arrest in human MCF7 cells assessed as accumulation at subG1 phase at IC50 concentration measured after 24 hrs by propidium iodide staining based flow cytometry; type: functional; method in brief: as §3
MDA-MB-231 [24] = assay: Induction of apoptosis in human MDA-MB-231 cells assessed as early apoptotic cells at 11 uM measured after 24 hrs by Annexin-V/PI staining based flow cytometry (reference value: 19.77%); type: functional; method in brief: as §2
MDA-MB-231 [25] = assay: Induction of apoptosis in human MDA-MB-231 cells assessed as viable cells at 22 uM measured after 24 hrs by Annexin-V/PI staining based flow cytometry (reference value: 71.87%); type: functional; details: MDA-MB-231, 24 h, read-out: Activity; method in brief: as §2
MDA-MB-231 [26] = assay: Antiproliferative activity against human MDA-MB-231 cells after 24 hrs by MTT assay; type: functional, cell-based; details: MDA-MB-231, 24 h; method in brief: as §1
PC-3 [27] = assay: Antiproliferative activity against human PC3 cells after 24 hrs by MTT assay; type: functional, cell-based; details: PC-3, 24 h; method in brief: as §1
MDA-MB-231 [28] = assay: Induction of apoptosis in human MDA-MB-231 cells assessed as necrotic cells at 22 uM measured after 24 hrs by Annexin-V/PI staining based flow cytometry (reference value: 2.24%); type: functional; method in brief: as §2
HCT-116 [29] = assay: Antiproliferative activity against human HCT116 cells after 24 hrs by MTT assay; type: functional, cell-based; details: HCT-116, 24 h; method in brief: as §1

- IC50 (U-937 [2]): > 100 µM
- IC50 (MCF7 [18]): > 100 µM
- IC50 (MDA-MB-231 [26]): 11.3 µM
- IC50 (PC-3 [27]): 30.4 µM
- IC50 (HCT-116 [29]): 50.3 µM
Compound: COC1=C(OC)C(O)(CCn2cc(-c3ccc(C(C)(C)C)cc3)nn2)NC1=O (stereo not given)
- Activity (MDA-MB-231 [1]): 0.76%
- Activity (MDA-MB-231 [3]): 41.92%
- IC50 (HEK293): 62 µM
- Activity (MDA-MB-231 [4]): 13.91%
- Activity (MDA-MB-231 [5]): Active
- Activity (MDA-MB-231 [6]): 32.05%
- Activity (U-937 [7]): Active
- Activity (MDA-MB-231 [8]): 1.48%
- viability at 11 µM (MDA-MB-231 [9]): 67.8%
- Activity (MDA-MB-231 [10]): 10.98%
- Activity (MDA-MB-231 [11]): inactive
- Activity (MDA-MB-231 [12]): 1.112%
- Activity (MDA-MB-231 [13]): 56.21%
- Activity (HCT-116 [14]): Active
- Activity (MDA-MB-231 [15]): 3.38%
- Activity (PC-3 [16]): Active
- Activity (MDA-MB-231 [17]): 3.61%
- Activity (MDA-MB-231 [19]): 81.36%
- Activity (MDA-MB-231 [20]): Active
- Activity (MDA-MB-231 [21]): Dose-dependent effect
- Activity (MDA-MB-231 [22]): 6.95%
- Activity (MCF7 [23]): Active
- Activity (MDA-MB-231 [24]): 27.35%
- viability at 22 µM (MDA-MB-231 [25]): 48.8%
- Activity (MDA-MB-231 [28]): 2.35%
